Results reported in ChEMBL document CHEMBL1914398, “Synthesis and evaluation of novel N-fluoropyridyl derivatives of tropane as potential PET imaging agents for the dopamine transporter” (Bioorg Med Chem Lett, 2011).

Assays:
[1] = Selectivity ratio of Ki for NET to Ki for DAT
[2] = molecular target: Sodium-dependent noradrenaline transporter (Homo sapiens, UniProt P23975); experiment: Displacement of [125I]-INXT from NET transfected in pig LLC-PK1 cells by radioligand competition binding assay; assay type: cell-based
Sodium-dependent noradrenaline transporter, sequence (P23975 whole entry): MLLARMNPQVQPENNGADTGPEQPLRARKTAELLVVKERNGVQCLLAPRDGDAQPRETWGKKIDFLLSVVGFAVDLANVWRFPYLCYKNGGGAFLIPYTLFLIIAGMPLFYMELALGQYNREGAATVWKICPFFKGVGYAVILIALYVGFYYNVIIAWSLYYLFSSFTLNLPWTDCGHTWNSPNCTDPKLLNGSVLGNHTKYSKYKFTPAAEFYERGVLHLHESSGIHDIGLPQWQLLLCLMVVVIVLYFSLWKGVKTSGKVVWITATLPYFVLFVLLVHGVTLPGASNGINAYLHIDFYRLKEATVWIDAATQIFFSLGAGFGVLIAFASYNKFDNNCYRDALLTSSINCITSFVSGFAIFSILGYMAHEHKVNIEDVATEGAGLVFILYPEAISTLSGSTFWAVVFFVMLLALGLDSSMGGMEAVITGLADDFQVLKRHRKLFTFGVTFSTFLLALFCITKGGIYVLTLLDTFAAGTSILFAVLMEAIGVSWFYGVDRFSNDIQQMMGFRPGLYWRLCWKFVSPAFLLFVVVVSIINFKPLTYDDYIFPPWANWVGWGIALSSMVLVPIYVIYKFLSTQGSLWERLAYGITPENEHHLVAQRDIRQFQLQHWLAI

[3] = Selectivity ratio of Ki for SERT to Ki for DAT
[4] = molecular target: Sodium-dependent dopamine transporter (Homo sapiens, UniProt Q01959); experiment: Displacement of [125I]-IPT from DAT transfected in pig LLC-PK1 cells by radioligand competition binding assay; assay type: cell-based
Sodium-dependent dopamine transporter, sequence (Q01959 whole entry): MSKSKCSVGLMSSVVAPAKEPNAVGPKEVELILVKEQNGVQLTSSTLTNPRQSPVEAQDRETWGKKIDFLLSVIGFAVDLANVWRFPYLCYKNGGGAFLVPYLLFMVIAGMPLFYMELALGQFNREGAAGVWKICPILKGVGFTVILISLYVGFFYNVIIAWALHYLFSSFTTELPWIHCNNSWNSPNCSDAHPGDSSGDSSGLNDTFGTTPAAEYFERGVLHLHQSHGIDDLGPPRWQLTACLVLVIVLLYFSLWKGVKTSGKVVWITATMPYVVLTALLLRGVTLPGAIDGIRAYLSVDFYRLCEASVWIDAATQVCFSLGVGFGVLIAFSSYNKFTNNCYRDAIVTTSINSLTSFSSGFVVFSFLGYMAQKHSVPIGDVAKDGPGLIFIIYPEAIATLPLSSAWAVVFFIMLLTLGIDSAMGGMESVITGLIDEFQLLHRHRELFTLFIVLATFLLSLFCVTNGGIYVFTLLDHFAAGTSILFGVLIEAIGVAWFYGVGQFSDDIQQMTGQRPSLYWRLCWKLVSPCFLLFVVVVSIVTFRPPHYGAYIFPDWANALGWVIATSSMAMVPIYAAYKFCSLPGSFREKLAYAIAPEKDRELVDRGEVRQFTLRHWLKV

[5] = molecular target: Sodium-dependent serotonin transporter (Homo sapiens, UniProt P31645); experiment: Displacement of [125I]-IDAM from SERT transfected in pig LLC-PK1 cells by radioligand competition binding assay; assay type: cell-based
Sodium-dependent serotonin transporter, sequence (P31645 whole entry): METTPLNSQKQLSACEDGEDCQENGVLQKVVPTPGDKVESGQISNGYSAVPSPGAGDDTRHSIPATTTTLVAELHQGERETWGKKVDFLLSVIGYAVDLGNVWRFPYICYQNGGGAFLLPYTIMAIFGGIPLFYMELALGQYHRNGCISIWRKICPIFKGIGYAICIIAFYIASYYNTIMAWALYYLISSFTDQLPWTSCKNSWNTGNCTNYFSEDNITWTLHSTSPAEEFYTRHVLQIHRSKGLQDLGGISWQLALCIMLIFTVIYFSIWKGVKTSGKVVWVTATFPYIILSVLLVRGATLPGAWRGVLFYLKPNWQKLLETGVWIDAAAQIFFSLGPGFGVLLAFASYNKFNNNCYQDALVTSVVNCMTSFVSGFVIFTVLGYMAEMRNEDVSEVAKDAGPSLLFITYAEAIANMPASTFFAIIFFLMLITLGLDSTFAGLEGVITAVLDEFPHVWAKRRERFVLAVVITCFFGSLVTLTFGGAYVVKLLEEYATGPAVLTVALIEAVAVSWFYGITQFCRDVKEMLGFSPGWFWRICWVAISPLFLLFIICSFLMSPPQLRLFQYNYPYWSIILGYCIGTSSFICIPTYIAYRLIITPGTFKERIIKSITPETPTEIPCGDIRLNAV

Nucleic Acid [6] = experiment: Ratio of drug uptake in hypothalamus to cerebellum in Sprague-Dawley rat at 25 uCi, iv after 120 mins; assay type: ADME, organism-based; conditions: in vivo, 2 h
In short: (§1)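 Region-to-cerebellum uptake ratios were calculated from %ID/g values (n = 5 rats per time point). These came from normal male Sprague-Dawley rats given 25 µCi of the 18F-tracer through the femoral vein and dissected at 2, 60, 120 or 180 min. Tissue was gamma-counted, and cerebellum served as the non-target background region.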

[7] = Drug uptake in Sprague-Dawley rat caudate at 2.5 mCi, iv after 60 mins post injection measured by autoradiographic technique; assay type: ADME, organism-based, Caudate nucleus; conditions: in vivo, 1 h
In short: (§2)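 For ex vivo autoradiography, normal Sprague-Dawley rats received 2.5 mCi of the 18F-tracer intravenously and were sacrificed at 60 min post-injection. Brains were removed immediately, frozen and sectioned. Dried sections were exposed to film overnight in an autoradiographic cassette to map regional radioactivity.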

Cortex [8] = experiment: Drug uptake in Sprague-Dawley rat cortex at 25 uCi, iv after 180 mins by gamma counter; assay type: ADME, organism-based; conditions: in vivo, 3 h
In short: (§3)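 Normal male Sprague-Dawley rats were given 25 µCi of the 18F-tracer via the femoral vein. Rats (n = 5 per time point) were sacrificed at 2, 60, 120 or 180 min post-injection. Brain regions were dissected and weighed, and radioactivity was gamma-counted. Values are %ID/g, calculated against diluted aliquots of the injected dose, as mean ± S.D.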

Striatum [9] = experiment: Drug uptake in Sprague-Dawley rat striatum at 25 uCi, iv after 180 mins by gamma counter; assay type: ADME, organism-based; conditions: in vivo, 3 h; in short: as §3
Hippocampus [10] = experiment: Drug uptake in Sprague-Dawley rat hippocampus at 25 uCi, iv after 180 mins by gamma counter; assay type: ADME, organism-based; conditions: in vivo, 3 h; in short: as §3
Brain [11] = experiment: Drug uptake in Sprague-Dawley rat brain at 25 uCi, iv after 180 mins by gamma counter; assay type: ADME, organism-based; conditions: in vivo, 3 h; in short: as §3
Hypothalamus [12] = experiment: Drug uptake in Sprague-Dawley rat hypothalamus at 25 uCi, iv after 60 mins by gamma counter; assay type: ADME, organism-based; conditions: in vivo, 1 h; in short: as §3
Cerebellum [13] = experiment: Drug uptake in Sprague-Dawley rat cerebellum at 25 uCi, iv after 60 mins by gamma counter; assay type: ADME, organism-based; conditions: in vivo, 1 h; in short: as §3
Nucleic Acid [14] = experiment: Ratio of drug uptake in striatum to cerebellum in Sprague-Dawley rat at 25 uCi, iv after 120 mins; assay type: ADME, organism-based; conditions: in vivo, 2 h; in short: as §1
Nucleic Acid [15] = experiment: Ratio of drug uptake in hypothalamus to cerebellum in Sprague-Dawley rat at 25 uCi, iv after 180 mins; assay type: ADME, organism-based; conditions: in vivo, 3 h; in short: as §1
Nucleic Acid [16] = experiment: Ratio of drug uptake in striatum to cerebellum in Sprague-Dawley rat at 25 uCi, iv after 60 mins; assay type: ADME, organism-based; conditions: in vivo, 1 h; in short: as §1
Striatum [17] = experiment: Drug uptake in Sprague-Dawley rat striatum at 25 uCi, iv after 2 mins by gamma counter; assay type: ADME, organism-based; conditions: in vivo; in short: as §3
Striatum [18] = experiment: Drug uptake in Sprague-Dawley rat striatum at 25 uCi, iv after 120 mins by gamma counter; assay type: ADME, organism-based; conditions: in vivo, 2 h; in short: as §3
Cortex [19] = experiment: Drug uptake in Sprague-Dawley rat cortex at 25 uCi, iv after 120 mins by gamma counter; assay type: ADME, organism-based; conditions: in vivo, 2 h; in short: as §3
Nucleic Acid [20] = experiment: Ratio of drug uptake in hippocampus to cerebellum in Sprague-Dawley rat at 25 uCi, iv after 2 mins; assay type: ADME, organism-based; conditions: in vivo; in short: as §1
Hypothalamus [21] = experiment: Drug uptake in Sprague-Dawley rat hypothalamus at 25 uCi, iv after 120 mins by gamma counter; assay type: ADME, organism-based; conditions: in vivo, 2 h; in short: as §3
Nucleic Acid [22] = experiment: Ratio of drug uptake in cortex to cerebellum in Sprague-Dawley rat at 25 uCi, iv after 60 mins; assay type: ADME, organism-based; conditions: in vivo, 1 h; in short: as §1
Cortex [23] = experiment: Drug uptake in Sprague-Dawley rat cortex at 2.5 mCi, iv after 60 mins post injection measured by autoradiographic technique; assay type: ADME, organism-based; conditions: in vivo, 1 h; in short: as §2
Nucleic Acid [24] = experiment: Ratio of drug uptake in hippocampus to cerebellum in Sprague-Dawley rat at 25 uCi, iv after 120 mins; assay type: ADME, organism-based; conditions: in vivo, 2 h; in short: as §1
Cerebellum [25] = experiment: Drug uptake in Sprague-Dawley rat cerebellum at 25 uCi, iv after 120 mins by gamma counter; assay type: ADME, organism-based; conditions: in vivo, 2 h; in short: as §3
Nucleic Acid [26] = experiment: Ratio of drug uptake in hypothalamus to cerebellum in Sprague-Dawley rat at 25 uCi, iv after 60 mins; assay type: ADME, organism-based; conditions: in vivo, 1 h; in short: as §1
Striatum [27] = experiment: Drug uptake in Sprague-Dawley rat striatum at 25 uCi, iv after 60 mins by gamma counter; assay type: ADME, organism-based; conditions: in vivo, 1 h; in short: as §3
Nucleic Acid [28] = experiment: Ratio of drug uptake in cortex to cerebellum in Sprague-Dawley rat at 25 uCi, iv after 120 mins; assay type: ADME, organism-based; conditions: in vivo, 2 h; in short: as §1
Nucleic Acid [29] = experiment: Ratio of drug uptake in striatum to cerebellum in Sprague-Dawley rat at 25 uCi, iv after 180 mins; assay type: ADME, organism-based; conditions: in vivo, 3 h; in short: as §1
Striatum [30] = experiment: Drug uptake in Sprague-Dawley rat striatum at 2.5 mCi, iv after 60 mins post injection measured by autoradiographic technique; assay type: ADME, organism-based; conditions: in vivo, 1 h; in short: as §2
Hypothalamus [31] = experiment: Drug uptake in Sprague-Dawley rat hypothalamus at 25 uCi, iv after 2 mins by gamma counter; assay type: ADME, organism-based; conditions: in vivo; in short: as §3
Hypothalamus [32] = experiment: Drug uptake in Sprague-Dawley rat hypothalamus at 25 uCi, iv after 180 mins by gamma counter; assay type: ADME, organism-based; conditions: in vivo, 3 h; in short: as §3
Nucleic Acid [33] = experiment: Ratio of drug uptake in hypothalamus to cerebellum in Sprague-Dawley rat at 25 uCi, iv after 2 mins; assay type: ADME, organism-based; conditions: in vivo; in short: as §1
Nucleic Acid [34] = experiment: Ratio of drug uptake in striatum to cerebellum in Sprague-Dawley rat at 25 uCi, iv after 2 mins; assay type: ADME, organism-based; conditions: in vivo; in short: as §1
Hippocampus [35] = experiment: Drug uptake in Sprague-Dawley rat hippocampus at 25 uCi, iv after 60 mins by gamma counter; assay type: ADME, organism-based; conditions: in vivo, 1 h; in short: as §3
Brain [36] = experiment: Drug uptake in Sprague-Dawley rat brain at 25 uCi, iv after 120 mins by gamma counter; assay type: ADME, organism-based; conditions: in vivo, 2 h; in short: as §3
[37] = Lipophilicity, log P of the compound; assay type: physicochemical; conditions: octanol/water
Nucleic Acid [38] = experiment: Ratio of drug uptake in cortex to cerebellum in Sprague-Dawley rat at 25 uCi, iv after 2 mins; assay type: ADME, organism-based; conditions: in vivo; in short: as §1
Cerebellum [39] = experiment: Drug uptake in Sprague-Dawley rat cerebellum at 25 uCi, iv after 2 mins by gamma counter; assay type: ADME, organism-based; conditions: in vivo; in short: as §3
[40] = Drug uptake in Sprague-Dawley rat putamen at 2.5 mCi, iv after 60 mins post injection measured by autoradiographic technique; assay type: ADME, organism-based; conditions: in vivo, 1 h; in short: as §2
Cortex [41] = experiment: Drug uptake in Sprague-Dawley rat cortex at 25 uCi, iv after 2 mins by gamma counter; assay type: ADME, organism-based; conditions: in vivo; in short: as §3
Hippocampus [42] = experiment: Drug uptake in Sprague-Dawley rat hippocampus at 25 uCi, iv after 120 mins by gamma counter; assay type: ADME, organism-based; conditions: in vivo, 2 h; in short: as §3
Brain [43] = experiment: Drug uptake in Sprague-Dawley rat brain at 25 uCi, iv after 2 mins by gamma counter; assay type: ADME, organism-based; conditions: in vivo; in short: as §3
Cerebellum [44] = experiment: Drug uptake in Sprague-Dawley rat cerebellum at 25 uCi, iv after 180 mins by gamma counter; assay type: ADME, organism-based; conditions: in vivo, 3 h; in short: as §3
Nucleic Acid [45] = experiment: Ratio of drug uptake in cortex to cerebellum in Sprague-Dawley rat at 25 uCi, iv after 180 mins; assay type: ADME, organism-based; conditions: in vivo, 3 h; in short: as §1
Brain [46] = experiment: Drug uptake in Sprague-Dawley rat brain at 25 uCi, iv after 60 mins by gamma counter; assay type: ADME, organism-based; conditions: in vivo, 1 h; in short: as §3
Nucleic Acid [47] = experiment: Ratio of drug uptake in hippocampus to cerebellum in Sprague-Dawley rat at 25 uCi, iv after 60 mins; assay type: ADME, organism-based; conditions: in vivo, 1 h; in short: as §1
Nucleic Acid [48] = experiment: Ratio of drug uptake in hippocampus to cerebellum in Sprague-Dawley rat at 25 uCi, iv after 180 mins; assay type: ADME, organism-based; conditions: in vivo, 3 h; in short: as §1
Hippocampus [49] = experiment: Drug uptake in Sprague-Dawley rat hippocampus at 25 uCi, iv after 2 mins by gamma counter; assay type: ADME, organism-based; conditions: in vivo; in short: as §3
Cortex [50] = experiment: Drug uptake in Sprague-Dawley rat cortex at 25 uCi, iv after 60 mins by gamma counter; assay type: ADME, organism-based; conditions: in vivo, 1 h; in short: as §3

Compound: CN1C2CCC1[C@@H](CNc1cccc(F)n1)[C@@H](c1ccc(Cl)cc1)C2 (some centres undefined)
- Ratio Ki [1]: 16
- Ki [2]: 66.2 nM
- Ratio Ki [3]: 5
- Ki [4]: 4.1 nM
- Ki [5]: 20.6 nM

Compound: CN1C2CCC1[C@@H](CN(C(=O)OC(C)(C)C)c1cccc([18F])n1)[C@@H](c1ccc(Cl)cc1)C2 (some centres undefined)
- Ratio (Nucleic Acid [6]): 1.31
- Drug uptake [7]: Active
- Drug uptake (Cortex [8]): 0.03 % ID/g
- Drug uptake (Striatum [9]): 0.09 % ID/g
- Drug uptake (Hippocampus [10]): 0.05 % ID/g
- Drug uptake (Brain [11]): 0.04 % ID/g
- Drug uptake (Hypothalamus [12]): 0.29 % ID/g
- Drug uptake (Cerebellum [13]): 0.23 % ID/g
- Ratio (Nucleic Acid [14]): 2.54
- Ratio (Nucleic Acid [15]): 1.51
- Ratio (Nucleic Acid [16]): 2.02
- Drug uptake (Striatum [17]): 0.4 % ID/g
- Drug uptake (Striatum [18]): 0.12 % ID/g
- Drug uptake (Cortex [19]): 0.07 % ID/g
- Ratio (Nucleic Acid [20]): 0.72
- Drug uptake (Hypothalamus [21]): 0.06 % ID/g
- Ratio (Nucleic Acid [22]): 1.21
- Drug uptake (Cortex [23]): Active
- Ratio (Nucleic Acid [24]): 1.61
- Drug uptake (Cerebellum [25]): 0.05 % ID/g
- Ratio (Nucleic Acid [26]): 1.24
- Drug uptake (Striatum [27]): 0.47 % ID/g
- Ratio (Nucleic Acid [28]): 1.4
- Ratio (Nucleic Acid [29]): 3.14
- Drug uptake (Striatum [30]): Active
- Drug uptake (Hypothalamus [31]): 0.4 % ID/g
- Drug uptake (Hypothalamus [32]): 0.04 % ID/g
- Ratio (Nucleic Acid [33]): 0.81
- Ratio (Nucleic Acid [34]): 0.82
- Drug uptake (Hippocampus [35]): 0.28 % ID/g
- Drug uptake (Brain [36]): 0.07 % ID/g
- logP [37]: 1.88
- Ratio (Nucleic Acid [38]): 0.91
- Drug uptake (Cerebellum [39]): 0.49 % ID/g
- Drug uptake [40]: Active
- Drug uptake (Cortex [41]): 0.45 % ID/g
- Drug uptake (Hippocampus [42]): 0.08 % ID/g
- Drug uptake (Brain [43]): 0.4 % ID/g
- Drug uptake (Cerebellum [44]): 0.03 % ID/g
- Ratio (Nucleic Acid [45]): 0.96
- Drug uptake (Brain [46]): 0.26 % ID/g
- Ratio (Nucleic Acid [47]): 1.21
- Ratio (Nucleic Acid [48]): 1.81
- Drug uptake (Hippocampus [49]): 0.36 % ID/g
- Drug uptake (Cortex [50]): 0.28 % ID/g

Compound: COC(=O)[C@@H]1C2CCC(C[C@@H]1c1ccc(Br)cc1)N2C (some centres undefined)
- Ki [4]: 3.5 nM

Compound: CN1C2CCC1[C@@H](C(=O)Nc1cccc(Br)n1)[C@@H](c1ccc(Cl)cc1)C2 (some centres undefined)
- Ratio Ki [1]: 44
- Ki [2]: 3850 nM
- Ratio Ki [3]: 37
- Ki [4]: 86.7 nM
- Ki [5]: 3210 nM

Compound: COC(=O)[C@@H]1C2CCC(C[C@@H]1c1ccc(Cl)cc1)N2C (some centres undefined)
- Ki [4]: 5.1 nM

Compound: COC(=O)[C@H]1[C@@H](c2ccc(F)cc2)C[C@H]2CC[C@H]1N2C
- Ki [2]: 635 nM
- Ki [5]: 181 nM
